Source: ChEMBL document CHEMBL1154610, “Discovery and preclinical evaluation of [4-[[1-(3-fluorophenyl)methyl]-1H-indazol-5-ylamino]-5-methylpyrrolo[2,1-f][1,2,4]triazin-6-yl]carbamic acid, (3S)-3-morpholinylmethyl ester (BMS-599626), a selective and orally efficacious inhibitor of human epidermal growth factor receptor 1 and 2 kinases” (J Med Chem, 2009)

Tests used:
[1] = target: T1, Cytochrome P450 1A2 (Homo sapiens, UniProt P05177); experiment: Inhibition of human CYP1A2; type: ADME
T1 sequence (P05177 whole entry): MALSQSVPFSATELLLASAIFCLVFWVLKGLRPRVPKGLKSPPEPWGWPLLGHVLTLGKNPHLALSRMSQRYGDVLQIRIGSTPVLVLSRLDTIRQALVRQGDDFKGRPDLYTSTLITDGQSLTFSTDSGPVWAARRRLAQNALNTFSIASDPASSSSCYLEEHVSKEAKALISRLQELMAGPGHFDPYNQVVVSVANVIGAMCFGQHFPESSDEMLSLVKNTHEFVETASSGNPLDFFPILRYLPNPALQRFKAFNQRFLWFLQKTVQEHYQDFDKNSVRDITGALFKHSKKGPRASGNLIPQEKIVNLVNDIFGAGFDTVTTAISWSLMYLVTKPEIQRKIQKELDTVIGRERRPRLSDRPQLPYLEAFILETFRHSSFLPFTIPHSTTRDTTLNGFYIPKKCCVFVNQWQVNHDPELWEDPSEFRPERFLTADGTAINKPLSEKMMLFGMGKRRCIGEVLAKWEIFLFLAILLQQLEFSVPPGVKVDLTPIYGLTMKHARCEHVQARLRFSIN

[2] = system: L2987; experiment: Antitumor activity against human L2987 cells xenografted in athymic mouse at 60 mg/kg, po qd for 14 days; type: functional; details: L2987, 336 h, read-out: TGI
Summary of the method: (§1)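 Xenograft-bearing mice dosed orally once daily in propylene glycol/Tween80/water (40:10:50). TGI taken as percent tumor growth inhibition during treatment; significance from mean tumor weight at end of treatment; body weight loss and morbidity monitored.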

[3] = target: Receptor tyrosine-protein kinase erbB-2 (Homo sapiens, UniProt P04626); experiment: Inhibition of human recombinant HER2 expressed in Sf9 cells by liquid scintillation counting
[4] = system: Mus musculus; experiment: Plasma concentration in BALB/c mouse at 50 mg/kg, po; type: ADME, organism-based; set-up: dose 50 mg/kg, route oral; details: in vivo
Summary of the method: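 Compound given orally at 50 mg/kg as a solution in PEG400/Tween80/water (40:10:50) to three Balb/C mice. Plasma sampled over 4 h after dosing; AUC(0-4h), Cmax and 4 h concentration reported.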

[5] = system: NCI-N87; experiment: Antiproliferative activity against human NCI-N87 cells after 72 hrs by MTT assay; type: functional, cell-based; details: NCI-N87, 72 h
[6] = species on record: Mus musculus; experiment: Toxicity in athymic mouse bearing human tumor cells assessed as mortality; type: organism-based
Summary of the method: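 Mice carried human tumor xenografts (L2987, GEO, KPL4, N87) and were dosed orally once daily in propylene glycol/Tween80/water (40:10:50), with a q.d. × 21 schedule given. The L2987 dose levels included 30, 60 and 180 mg/kg. Toxicity was monitored during treatment as significant weight loss or morbidity.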

[7] = Protein binding in rat plasma at 10 uM by equilibrium dialysis; type: ADME, cell-free; details: read-out: PPB (converted)
[8] = target: T2, Epidermal growth factor receptor and ErbB2 (HER1 and HER2) (Homo sapiens) (UniProt P04626+P00533); experiment: Inhibition of HER1/HER2 phosphorylation in human N87 cells by Western blot; type: cell-based; details: NCI-N87
[9] = target: Epidermal growth factor receptor (Homo sapiens, UniProt P00533); experiment: Inhibition of human recombinant HER1 expressed in Sf9 cells by liquid scintillation counting
[10] = target: T2, Epidermal growth factor receptor and ErbB2 (HER1 and HER2) (Homo sapiens); experiment: Inhibition of HER1/HER2-mediated AKT phosphorylation in human GEO cells by Western blot; type: cell-based
[11] = system: NCI-N87; experiment: Antitumor activity against human NCI-N87 cells xenografted in athymic mouse at 120 mg/kg, po qd for 21 days; type: functional; details: NCI-N87, 504 h, read-out: TGI; summary of the method: as §1
[12] = Antitumor activity against human GEO cells xenografted in athymic mouse at 60 mg/kg, po qd for 14 days; type: functional; details: 336 h, read-out: TGI; summary of the method: as §1
[13] = system: L2987; experiment: Antitumor activity against human L2987 cells xenografted in athymic mouse at 180 mg/kg, po qd for 14 days; type: functional; details: L2987, 336 h, read-out: TGI; summary of the method: as §1
[14] = Mean residence time in mouse at 25 mg/kg, iv; type: ADME, organism-based; set-up: dose 25 mg/kg, route intravenous; details: in vivo
[15] = Protein binding in cynomolgus monkey plasma at 10 uM by equilibrium dialysis; type: ADME, cell-free, Macaca fascicularis; details: read-out: PPB (converted)
[16] = AUC (0 to 24 hrs) in cynomolgus monkey at 5 mg/kg, po; type: ADME, organism-based, Macaca fascicularis; set-up: time < 24 hr, dose 5 mg/kg, route oral; details: plasma
Summary of the method: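 Monkeys were dosed orally at 5 mg/kg as a solution in PEG400/Tween80/water (50:0.1:50).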

[17] = Half life in mouse plasma at 120 mg/kg, po; type: ADME, organism-based; set-up: dose 120 mg/kg, route oral
[18] = target: Cytochrome P450 2D6 (Homo sapiens, UniProt P10635); experiment: Inhibition of human CYP2D6; type: ADME
[19] = target: Voltage-gated inwardly rectifying potassium channel KCNH2 (Homo sapiens, UniProt Q12809); experiment: Inhibition of human ERG expressed in HEK cells; type: cell-based, HEK293
[20] = Antitumor activity against human KPL4 cells xenografted in athymic mouse at 60 mg/kg, po qd for 21 days; type: functional; details: KPL4, 504 h, read-out: TGI; summary of the method: as §1
[21] = Volume of distribution at steady state in rat at 2.5 mg/kg, iv; type: ADME, organism-based; set-up: dose 2.5 mg/kg, route intravenous; details: in vivo, read-out: Vdss
Summary of the method: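 Rat PK, average of three animals. Solution formulation in PEG400/Tween80/water (50:0.1:50), given orally at 10 mg/kg or iv at 2.5 mg/kg. Tmax comes from oral dosing; Vss comes from iv dosing.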

[22] = target: Cytochrome P450 2C19 (Homo sapiens, UniProt P33261); experiment: Inhibition of human CYP2C19; type: ADME
[23] = Oral bioavailability in rat at 10 mg/kg; type: ADME, organism-based; details: in vivo
[24] = Volume of distribution at steady state in cynomolgus monkey at 5 mg/kg, iv; type: ADME, organism-based, Macaca fascicularis; set-up: dose 5 mg/kg, route intravenous; details: in vivo, read-out: Vdss
Summary of the method: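 Monkey PK, mean of two animals. Compound given as a solution in PEG400/Tween80/water (50:0.1:50), 5 mg/kg both orally and iv. Tmax from the oral route; steady-state volume of distribution from the iv route.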

[25] = Antiproliferative activity against mouse SAL2 cells after 72 hrs by MTT assay; type: functional, cell-based; details: SAL2, 72 h

Chain of Receptor tyrosine-protein kinase erbB-2 (P04626 whole entry): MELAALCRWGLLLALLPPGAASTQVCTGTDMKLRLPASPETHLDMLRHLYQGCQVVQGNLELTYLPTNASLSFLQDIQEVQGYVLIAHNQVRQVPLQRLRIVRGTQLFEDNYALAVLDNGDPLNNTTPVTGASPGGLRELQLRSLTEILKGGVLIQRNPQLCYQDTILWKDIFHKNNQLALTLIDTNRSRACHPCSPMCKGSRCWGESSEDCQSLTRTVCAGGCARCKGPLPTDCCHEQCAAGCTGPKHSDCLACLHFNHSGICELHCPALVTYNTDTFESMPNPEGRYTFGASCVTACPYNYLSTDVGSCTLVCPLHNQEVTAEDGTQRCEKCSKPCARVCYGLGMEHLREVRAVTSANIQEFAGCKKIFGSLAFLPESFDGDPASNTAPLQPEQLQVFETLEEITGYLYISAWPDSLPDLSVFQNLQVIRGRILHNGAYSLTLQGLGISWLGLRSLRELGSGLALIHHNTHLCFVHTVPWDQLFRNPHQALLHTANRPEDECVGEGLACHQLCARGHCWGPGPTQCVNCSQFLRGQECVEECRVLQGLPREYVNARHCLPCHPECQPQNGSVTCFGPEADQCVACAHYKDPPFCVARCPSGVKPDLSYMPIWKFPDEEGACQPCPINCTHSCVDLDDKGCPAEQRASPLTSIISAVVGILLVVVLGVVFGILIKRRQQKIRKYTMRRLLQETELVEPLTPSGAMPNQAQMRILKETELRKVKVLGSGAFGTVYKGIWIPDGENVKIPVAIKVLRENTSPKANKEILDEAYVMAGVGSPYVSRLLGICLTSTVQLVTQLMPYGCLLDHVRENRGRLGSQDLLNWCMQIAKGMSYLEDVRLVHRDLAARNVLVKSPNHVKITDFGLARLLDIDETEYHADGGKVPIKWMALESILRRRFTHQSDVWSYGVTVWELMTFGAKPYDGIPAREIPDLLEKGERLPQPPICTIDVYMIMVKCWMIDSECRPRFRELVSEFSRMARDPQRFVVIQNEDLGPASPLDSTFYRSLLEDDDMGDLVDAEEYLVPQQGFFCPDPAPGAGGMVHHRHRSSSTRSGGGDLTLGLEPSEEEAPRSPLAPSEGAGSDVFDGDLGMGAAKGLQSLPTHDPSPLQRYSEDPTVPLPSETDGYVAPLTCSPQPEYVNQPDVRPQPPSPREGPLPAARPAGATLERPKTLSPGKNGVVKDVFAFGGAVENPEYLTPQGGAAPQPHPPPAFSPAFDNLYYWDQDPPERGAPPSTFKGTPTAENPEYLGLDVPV
Chain of Cytochrome P450 2C19 (P33261 whole entry): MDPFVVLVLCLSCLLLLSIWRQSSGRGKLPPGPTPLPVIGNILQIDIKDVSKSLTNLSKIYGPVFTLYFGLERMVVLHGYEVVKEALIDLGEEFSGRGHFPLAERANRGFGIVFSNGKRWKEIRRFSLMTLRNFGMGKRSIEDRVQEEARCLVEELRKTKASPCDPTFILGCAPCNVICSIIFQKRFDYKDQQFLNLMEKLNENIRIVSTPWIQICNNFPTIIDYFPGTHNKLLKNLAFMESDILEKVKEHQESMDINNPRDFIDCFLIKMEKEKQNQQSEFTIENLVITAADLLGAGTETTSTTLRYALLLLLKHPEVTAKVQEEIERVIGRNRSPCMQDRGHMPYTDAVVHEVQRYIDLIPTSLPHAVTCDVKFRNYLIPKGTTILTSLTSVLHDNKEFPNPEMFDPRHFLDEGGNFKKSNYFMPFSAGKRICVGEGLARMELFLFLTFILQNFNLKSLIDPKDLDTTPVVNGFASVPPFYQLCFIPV
Chain of Epidermal growth factor receptor (P00533 whole entry): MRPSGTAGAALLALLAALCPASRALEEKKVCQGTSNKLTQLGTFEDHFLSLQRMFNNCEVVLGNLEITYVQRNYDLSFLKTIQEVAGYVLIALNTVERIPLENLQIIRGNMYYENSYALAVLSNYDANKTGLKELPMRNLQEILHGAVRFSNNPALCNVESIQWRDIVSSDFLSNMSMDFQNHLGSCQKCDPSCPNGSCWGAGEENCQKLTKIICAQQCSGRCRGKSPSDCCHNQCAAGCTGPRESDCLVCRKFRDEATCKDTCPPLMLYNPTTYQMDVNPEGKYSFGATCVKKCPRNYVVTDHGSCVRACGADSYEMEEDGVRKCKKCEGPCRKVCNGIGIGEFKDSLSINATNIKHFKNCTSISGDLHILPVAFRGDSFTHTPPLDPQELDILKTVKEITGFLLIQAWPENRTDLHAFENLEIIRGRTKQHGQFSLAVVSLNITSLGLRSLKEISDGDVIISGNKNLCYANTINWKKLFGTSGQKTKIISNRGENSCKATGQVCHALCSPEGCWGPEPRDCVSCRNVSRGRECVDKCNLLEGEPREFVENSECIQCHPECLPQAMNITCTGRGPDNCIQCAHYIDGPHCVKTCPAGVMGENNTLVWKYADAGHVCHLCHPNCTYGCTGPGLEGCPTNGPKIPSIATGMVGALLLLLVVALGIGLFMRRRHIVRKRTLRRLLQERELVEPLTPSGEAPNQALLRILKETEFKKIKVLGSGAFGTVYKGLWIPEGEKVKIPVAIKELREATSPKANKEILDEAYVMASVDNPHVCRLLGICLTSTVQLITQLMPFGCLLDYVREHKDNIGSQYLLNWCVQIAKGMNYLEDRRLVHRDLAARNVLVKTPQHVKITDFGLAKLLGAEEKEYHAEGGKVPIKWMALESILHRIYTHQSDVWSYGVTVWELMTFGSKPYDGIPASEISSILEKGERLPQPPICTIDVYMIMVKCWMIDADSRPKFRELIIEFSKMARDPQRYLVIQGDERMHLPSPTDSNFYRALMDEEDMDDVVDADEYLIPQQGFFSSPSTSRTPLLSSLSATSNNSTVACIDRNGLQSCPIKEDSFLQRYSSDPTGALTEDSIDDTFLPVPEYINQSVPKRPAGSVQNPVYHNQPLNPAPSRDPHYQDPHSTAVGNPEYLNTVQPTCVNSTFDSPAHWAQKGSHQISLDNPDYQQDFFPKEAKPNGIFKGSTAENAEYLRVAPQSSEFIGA
Chain of Cytochrome P450 2D6 (P10635 whole entry): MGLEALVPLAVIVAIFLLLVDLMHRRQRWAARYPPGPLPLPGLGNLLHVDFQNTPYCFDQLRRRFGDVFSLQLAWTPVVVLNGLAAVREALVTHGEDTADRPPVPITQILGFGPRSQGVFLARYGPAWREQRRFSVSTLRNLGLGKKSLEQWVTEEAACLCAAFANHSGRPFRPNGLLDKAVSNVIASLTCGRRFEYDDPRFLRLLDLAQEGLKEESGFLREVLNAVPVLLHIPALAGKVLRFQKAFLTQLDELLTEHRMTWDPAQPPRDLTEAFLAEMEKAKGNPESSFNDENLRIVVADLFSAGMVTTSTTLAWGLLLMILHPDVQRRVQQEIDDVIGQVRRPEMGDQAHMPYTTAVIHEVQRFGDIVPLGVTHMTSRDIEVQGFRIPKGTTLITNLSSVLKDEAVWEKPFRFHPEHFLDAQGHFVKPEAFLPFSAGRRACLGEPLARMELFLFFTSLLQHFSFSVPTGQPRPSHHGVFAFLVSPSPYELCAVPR
Chain of Voltage-gated inwardly rectifying potassium channel KCNH2 (Q12809 whole entry): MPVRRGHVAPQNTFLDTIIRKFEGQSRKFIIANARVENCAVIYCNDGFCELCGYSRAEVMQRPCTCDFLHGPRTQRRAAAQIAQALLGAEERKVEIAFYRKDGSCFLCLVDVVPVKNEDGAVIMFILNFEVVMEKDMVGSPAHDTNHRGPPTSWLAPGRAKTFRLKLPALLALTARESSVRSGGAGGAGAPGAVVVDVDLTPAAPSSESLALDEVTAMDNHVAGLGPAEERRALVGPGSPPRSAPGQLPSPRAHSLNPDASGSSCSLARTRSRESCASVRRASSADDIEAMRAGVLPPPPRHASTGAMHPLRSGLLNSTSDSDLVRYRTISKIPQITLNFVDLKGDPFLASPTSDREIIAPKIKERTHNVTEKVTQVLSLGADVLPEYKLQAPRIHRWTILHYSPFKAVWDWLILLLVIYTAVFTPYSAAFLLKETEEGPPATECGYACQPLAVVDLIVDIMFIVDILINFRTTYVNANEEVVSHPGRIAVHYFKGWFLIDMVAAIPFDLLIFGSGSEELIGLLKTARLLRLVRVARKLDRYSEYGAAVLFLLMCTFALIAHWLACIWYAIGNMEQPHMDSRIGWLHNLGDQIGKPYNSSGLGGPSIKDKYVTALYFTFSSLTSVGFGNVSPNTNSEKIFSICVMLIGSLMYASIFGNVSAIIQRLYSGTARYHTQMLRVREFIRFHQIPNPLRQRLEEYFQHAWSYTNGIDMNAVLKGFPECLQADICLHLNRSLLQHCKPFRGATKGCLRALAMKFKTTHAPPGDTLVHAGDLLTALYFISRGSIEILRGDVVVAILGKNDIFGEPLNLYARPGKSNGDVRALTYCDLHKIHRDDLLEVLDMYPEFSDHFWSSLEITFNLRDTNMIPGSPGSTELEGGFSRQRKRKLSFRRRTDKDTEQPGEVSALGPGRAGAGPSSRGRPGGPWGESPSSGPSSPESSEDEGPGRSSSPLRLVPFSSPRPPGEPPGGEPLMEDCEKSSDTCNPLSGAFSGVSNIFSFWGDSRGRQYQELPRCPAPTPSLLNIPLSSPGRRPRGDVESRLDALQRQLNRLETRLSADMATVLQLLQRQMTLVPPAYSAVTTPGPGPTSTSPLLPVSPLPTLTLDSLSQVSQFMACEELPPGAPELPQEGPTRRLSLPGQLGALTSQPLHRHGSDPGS

**Q.** For Cc1c(NC(=O)OC[C@@H]2COCCN2)cn2ncnc(Nc3ccc4c(cnn4Cc4cccc(F)c4)c3)c12 [AC-480], which IC50 [1] is on record?
**A.** > 40 µM

**Q.** And the inhibition in vivo at 60 mg/kg [2]?
**A.** 58%

**Q.** And the IC50 [3]?
**A.** 0.022 µM

**Q.** And the concentration [4]?
**A.** 4.1 µM

**Q.** And the IC50 [5]?
**A.** 0.45 µM

**Q.** And the Activity [6]?
**A.** Non-toxic

**Q.** What about the fraction unbound at 10 µM [7] of the same molecule?
**A.** 0.029

**Q.** What about the inhibition [8] of the same molecule?
**A.** Dose-dependent effect

**Q.** What about the IC50 [9] of the same molecule?
**A.** 0.032 µM

**Q.** And the inhibition [10]?
**A.** Dose-dependent effect

**Q.** And the inhibition in vivo at 120 mg/kg [11]?
**A.** 81%

**Q.** What about the inhibition in vivo at 60 mg/kg [12] of the same molecule?
**A.** 39%

**Q.** What about the inhibition in vivo at 180 mg/kg [13] of the same molecule?
**A.** 99%

**Q.** And the MRT [14]?
**A.** 3.7 h

**Q.** What about the fraction unbound at 10 µM [15] of the same molecule?
**A.** 0.031

**Q.** And the AUC(0-t) at 24 h [16]?
**A.** 3.6 µM·h

**Q.** And the half-life [17]?
**A.** 2.7 h

**Q.** What about the IC50 [18] of the same molecule?
**A.** > 40 µM

**Q.** What about the IC50 [19] of the same molecule?
**A.** 4 µM

**Q.** What about the inhibition in vivo at 60 mg/kg [20] of the same molecule?
**A.** 61%

**Q.** And the Vd [21]?
**A.** 5.7 L/kg

**Q.** And the IC50 [22]?
**A.** 10 µM

**Q.** What about the bioavailability [23] of the same molecule?
**A.** 40%

**Q.** What about the Vd [24] of the same molecule?
**A.** 4 L/kg

**Q.** And the IC50 [25]?
**A.** 0.24 µM
